{"data": "Results of several laboratories", "target": "SRSF protein kinase 1 (SRPK1, Homo sapiens, UniProt Q96SB4)", "note": "Protocols differ between the studies behind these lines."}
{"Structure (SMILES)": "Cn1cc(-c2cccc(N3CCc4c(sc5c4CC(C)(C)C5)C3=O)c2CO)cc(Nc2ccncn2)c1=O", "observed": "enzyme activity", "action": "inhibitor", "tested at": "1 µM", "quantity": "inhibition", "value": "5%"}
{"Structure (SMILES)": "COc1cc(Nc2ncc(F)c(Nc3ccc4c(n3)NC(=O)C(C)(C)O4)n2)cc(OC)c1OC", "observed": "binding", "tested at": "10 µM", "quantity": "inhibition", "value": "87%"}
{"Structure (SMILES)": "COc1ncccc1-c1cnn2ccc(N3CCN(C(=O)OC(C)C)CC3)nc12", "observed": "binding", "technique": "competition with immobilised ligand", "tested at": "1 µM", "quantity": "remaining binding", "value": "19%"}
{"Structure (SMILES)": "C#Cc1n[nH]c2c(-c3cn([C@@H](C)c4ccccn4)c(=O)[nH]c3=O)cc(F)cc12", "observed": "enzyme activity", "action": "inhibitor", "tested at": "0.1 µM", "quantity": "inhibition", "value": "3.3%"}
{"Structure (SMILES)": "Cc1nn(C)cc1-c1nc2c(N3CCN(Cc4ccc(Cl)cc4)CC3)c(Cl)cnc2[nH]1", "observed": "binding", "technique": "competition with immobilised ligand", "tested at": "1 µM", "quantity": "remaining binding", "value": "7.8%"}
{"Structure (SMILES)": "Cn1cc(-c2cc(F)cc(N3CCn4c(cc5c4CCCC5)C3=O)c2CO)cc(Nc2ccc(N3CCN(C4COC4)CC3)cn2)c1=O", "observed": "enzyme activity", "action": "inhibitor", "tested at": "0.1 µM", "quantity": "inhibition", "value": "14%"}
{"Structure (SMILES)": "O=c1[nH]c2ccccc2n1C1CCN(Cc2ccc(-c3[nH]c4cc5ncnc5cc4nc3-c3ccccc3)cc2)CC1", "observed": "cell-free assay", "tested at": "0.5 µM", "quantity": "remaining signal", "value": "106%"}
{"Structure (SMILES)": "Cn1cncc1[C@](O)(COc1ccc(C#N)cc1-c1ccc(OC(F)(F)F)cc1)c1ccc(C#N)cc1", "observed": "cell-free assay", "technique": "competition with immobilised ligand", "tested at": "1 µM", "quantity": "remaining binding", "value": "70%"}
{"Structure (SMILES)": "C#Cc1n[nH]c2c(-c3cn([C@@H](C)c4ccccc4)c(=O)[nH]c3=O)cc(F)cc12", "observed": "enzyme activity", "action": "inhibitor", "tested at": "0.1 µM", "quantity": "inhibition", "value": "3.1%"}
{"Structure (SMILES)": "CC(C)(C)c1cc(C=C(C#N)C#N)cc(Br)c1O", "observed": "enzyme activity", "action": "inhibitor", "tested at": "0.5 µM", "quantity": "remaining activity", "value": "101%"}
